According to ChEMBL document CHEMBL4422684, “Identification of novel lysine demethylase 5-selective inhibitors by inhibitor-based fragment merging strategy” (Bioorg Med Chem, 2019):

The compounds below were run against T1, Lysine-specific demethylase 4A (Homo sapiens) (UniProt O75164) (assay: Inhibition of human N-terminal His-tagged KDM4A (1 to 350 residues) expressed in Escherichia coli at 50 uM using H3(21-44)-K36(Me3)-GK(Biotin)/2-OG as substrate measured after 1 hr by Alphalisa assay relative to control).
T1 sequence (whole entry): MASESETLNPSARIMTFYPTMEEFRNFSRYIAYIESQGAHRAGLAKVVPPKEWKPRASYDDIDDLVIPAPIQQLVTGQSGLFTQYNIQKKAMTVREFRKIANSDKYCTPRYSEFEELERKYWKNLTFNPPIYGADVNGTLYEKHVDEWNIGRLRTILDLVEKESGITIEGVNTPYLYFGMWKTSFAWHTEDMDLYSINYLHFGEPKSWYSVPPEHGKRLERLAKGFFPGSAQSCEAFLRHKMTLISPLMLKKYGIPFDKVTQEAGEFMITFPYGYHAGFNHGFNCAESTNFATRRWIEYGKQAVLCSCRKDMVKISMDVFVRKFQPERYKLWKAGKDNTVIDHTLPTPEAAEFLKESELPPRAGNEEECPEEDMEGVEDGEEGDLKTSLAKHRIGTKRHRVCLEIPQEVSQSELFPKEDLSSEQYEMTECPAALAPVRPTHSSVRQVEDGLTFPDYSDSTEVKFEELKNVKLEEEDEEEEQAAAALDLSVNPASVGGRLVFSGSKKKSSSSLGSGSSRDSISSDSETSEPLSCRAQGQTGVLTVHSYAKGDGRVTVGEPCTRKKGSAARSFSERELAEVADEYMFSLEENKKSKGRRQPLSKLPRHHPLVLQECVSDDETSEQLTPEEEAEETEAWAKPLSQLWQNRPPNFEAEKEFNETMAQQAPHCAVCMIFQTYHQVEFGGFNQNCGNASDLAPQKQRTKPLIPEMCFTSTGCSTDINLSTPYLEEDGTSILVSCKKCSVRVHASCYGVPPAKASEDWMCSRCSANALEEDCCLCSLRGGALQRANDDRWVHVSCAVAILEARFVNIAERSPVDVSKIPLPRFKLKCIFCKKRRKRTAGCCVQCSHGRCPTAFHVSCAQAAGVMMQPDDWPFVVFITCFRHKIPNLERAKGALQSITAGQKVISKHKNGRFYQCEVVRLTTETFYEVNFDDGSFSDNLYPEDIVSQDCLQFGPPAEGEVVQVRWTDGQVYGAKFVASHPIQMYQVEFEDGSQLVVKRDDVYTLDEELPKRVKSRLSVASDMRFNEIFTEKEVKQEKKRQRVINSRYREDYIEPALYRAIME
Outline: (§1)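 AlphaLISA demethylase assay in 50 mM HEPES pH 7.5, 0.1% BSA, 0.01% Tween 20 with DMSO. Enzyme and inhibitor combined, then peptide plus 2-OG (50 µM), Fe(II) (5 µM) and ascorbate (100 µM) in the added mix; 1 h at room temperature with shaking.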

Row | Structure (SMILES) | inhibition [%]
1 | CCCCCCN(C)CCc1ccc(-c2[nH]c3c(C#N)cnn3c(=O)c2C(C)C)cc1 | 71
2 | CCCCCCN(C)Cc1ccc(-c2[nH]c3c(C#N)cnn3c(=O)c2C(C)C)cc1 | 32.5
3 | CC(C)c1c(-c2ccccc2)[nH]c2c(C#N)cnn2c1=O | 61.1
4 | CCCCCN(C)CCCCC(=O)N(O)CCC(=O)O | 25.4

What follows are compounds tested against T1, Lysine-specific demethylase 4A (Homo sapiens) (assay: Inhibition of human N-terminal His-tagged KDM4A (1 to 350 residues) expressed in Escherichia coli at 25 uM using H3(21-44)-K36(Me3)-GK(Biotin)/2-OG as substrate measured after 1 hr by Alphalisa assay relative to control).
Outline: as §1

Row | Structure (SMILES) | inhibition [%]
5 | CCCCCCN(C)CCc1ccc(-c2[nH]c3c(C#N)cnn3c(=O)c2C(C)C)cc1 | 32.4
6 | CC(C)c1c(-c2ccccc2)[nH]c2c(C#N)cnn2c1=O | 35.9

These compounds were tested against Lysine-specific demethylase 5B (Homo sapiens, UniProt Q9UGL1) (assay: Inhibition of human N-terminal FLAG/His-tagged KDM5B (2 to 751 residues) expressed in baculovirus infected Sf9 insect cells using H3(1-21)K4(Me3)-GGK(Biotin)/2-OG as substrate measured after 1 hr by Alphalisa assay).
Outline: as §1

Lysine-specific demethylase 5B, sequence (Q9UGL1 whole entry, the tested form may be a part): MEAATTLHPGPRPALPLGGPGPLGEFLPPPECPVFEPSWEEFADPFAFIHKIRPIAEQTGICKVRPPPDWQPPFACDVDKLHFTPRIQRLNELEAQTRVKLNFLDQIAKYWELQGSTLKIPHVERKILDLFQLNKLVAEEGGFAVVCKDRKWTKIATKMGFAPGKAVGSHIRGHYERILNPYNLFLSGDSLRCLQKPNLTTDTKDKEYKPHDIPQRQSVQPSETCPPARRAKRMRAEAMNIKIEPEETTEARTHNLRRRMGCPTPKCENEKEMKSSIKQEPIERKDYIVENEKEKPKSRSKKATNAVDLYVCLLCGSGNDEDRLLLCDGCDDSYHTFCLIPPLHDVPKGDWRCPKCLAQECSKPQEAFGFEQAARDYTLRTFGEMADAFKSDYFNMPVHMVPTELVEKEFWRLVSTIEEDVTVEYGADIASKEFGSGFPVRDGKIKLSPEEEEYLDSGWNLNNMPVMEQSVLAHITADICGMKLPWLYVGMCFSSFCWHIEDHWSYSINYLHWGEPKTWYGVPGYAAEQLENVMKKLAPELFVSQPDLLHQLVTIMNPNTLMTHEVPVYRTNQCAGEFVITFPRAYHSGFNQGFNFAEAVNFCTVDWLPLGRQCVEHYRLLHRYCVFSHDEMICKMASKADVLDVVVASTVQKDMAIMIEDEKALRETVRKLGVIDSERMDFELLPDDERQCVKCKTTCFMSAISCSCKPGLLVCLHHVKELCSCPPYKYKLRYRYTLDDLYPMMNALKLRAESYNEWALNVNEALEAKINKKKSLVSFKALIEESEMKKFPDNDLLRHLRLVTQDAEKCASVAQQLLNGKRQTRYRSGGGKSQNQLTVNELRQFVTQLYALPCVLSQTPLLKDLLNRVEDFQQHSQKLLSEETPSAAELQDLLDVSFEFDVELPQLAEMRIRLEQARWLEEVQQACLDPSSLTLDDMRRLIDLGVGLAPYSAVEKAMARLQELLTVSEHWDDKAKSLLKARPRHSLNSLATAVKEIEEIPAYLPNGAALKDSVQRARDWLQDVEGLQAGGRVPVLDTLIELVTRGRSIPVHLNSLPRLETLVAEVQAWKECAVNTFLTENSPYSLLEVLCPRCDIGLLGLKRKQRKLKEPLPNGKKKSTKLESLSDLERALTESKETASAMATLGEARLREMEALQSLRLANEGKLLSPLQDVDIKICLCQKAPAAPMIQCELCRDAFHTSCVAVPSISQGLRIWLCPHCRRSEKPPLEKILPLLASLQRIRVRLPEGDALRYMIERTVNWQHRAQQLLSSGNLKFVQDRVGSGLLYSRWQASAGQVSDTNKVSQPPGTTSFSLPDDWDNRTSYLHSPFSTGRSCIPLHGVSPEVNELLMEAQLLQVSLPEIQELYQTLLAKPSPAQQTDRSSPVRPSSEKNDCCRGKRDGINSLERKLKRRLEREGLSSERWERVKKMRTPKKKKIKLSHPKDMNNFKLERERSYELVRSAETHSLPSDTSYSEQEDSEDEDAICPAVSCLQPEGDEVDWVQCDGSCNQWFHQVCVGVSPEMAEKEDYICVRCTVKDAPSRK

Row | Structure (SMILES) | IC50 [µM]
7 | CCCCCCN(C)CCc1ccc(-c2[nH]c3c(C#N)cnn3c(=O)c2C(C)C)cc1 | 0.00134
8 | CCCCCCN(C)Cc1ccc(-c2[nH]c3c(C#N)cnn3c(=O)c2C(C)C)cc1 | 0.0511
9 | CC(C)c1c(-c2ccccc2)[nH]c2c(C#N)cnn2c1=O | 0.337
10 | CCCCCN(C)CCCCC(=O)N(O)CCC(=O)O | 9.24

The compounds below were run against T2, Lysine-specific demethylase 3A (Homo sapiens) (UniProt Q9Y4C1) (assay: Inhibition of human N-terminal FLAG-tagged KDM3A (2 to 1321 residues) expressed in baculovirus infected Sf9 insect cells at 50 uM using H3(1-21)K9(Me1)-GGK(Biotin)/2-OG as substrate measured after 1 hr by Alphalisa assay relative to control).
T2 sequence (whole entry): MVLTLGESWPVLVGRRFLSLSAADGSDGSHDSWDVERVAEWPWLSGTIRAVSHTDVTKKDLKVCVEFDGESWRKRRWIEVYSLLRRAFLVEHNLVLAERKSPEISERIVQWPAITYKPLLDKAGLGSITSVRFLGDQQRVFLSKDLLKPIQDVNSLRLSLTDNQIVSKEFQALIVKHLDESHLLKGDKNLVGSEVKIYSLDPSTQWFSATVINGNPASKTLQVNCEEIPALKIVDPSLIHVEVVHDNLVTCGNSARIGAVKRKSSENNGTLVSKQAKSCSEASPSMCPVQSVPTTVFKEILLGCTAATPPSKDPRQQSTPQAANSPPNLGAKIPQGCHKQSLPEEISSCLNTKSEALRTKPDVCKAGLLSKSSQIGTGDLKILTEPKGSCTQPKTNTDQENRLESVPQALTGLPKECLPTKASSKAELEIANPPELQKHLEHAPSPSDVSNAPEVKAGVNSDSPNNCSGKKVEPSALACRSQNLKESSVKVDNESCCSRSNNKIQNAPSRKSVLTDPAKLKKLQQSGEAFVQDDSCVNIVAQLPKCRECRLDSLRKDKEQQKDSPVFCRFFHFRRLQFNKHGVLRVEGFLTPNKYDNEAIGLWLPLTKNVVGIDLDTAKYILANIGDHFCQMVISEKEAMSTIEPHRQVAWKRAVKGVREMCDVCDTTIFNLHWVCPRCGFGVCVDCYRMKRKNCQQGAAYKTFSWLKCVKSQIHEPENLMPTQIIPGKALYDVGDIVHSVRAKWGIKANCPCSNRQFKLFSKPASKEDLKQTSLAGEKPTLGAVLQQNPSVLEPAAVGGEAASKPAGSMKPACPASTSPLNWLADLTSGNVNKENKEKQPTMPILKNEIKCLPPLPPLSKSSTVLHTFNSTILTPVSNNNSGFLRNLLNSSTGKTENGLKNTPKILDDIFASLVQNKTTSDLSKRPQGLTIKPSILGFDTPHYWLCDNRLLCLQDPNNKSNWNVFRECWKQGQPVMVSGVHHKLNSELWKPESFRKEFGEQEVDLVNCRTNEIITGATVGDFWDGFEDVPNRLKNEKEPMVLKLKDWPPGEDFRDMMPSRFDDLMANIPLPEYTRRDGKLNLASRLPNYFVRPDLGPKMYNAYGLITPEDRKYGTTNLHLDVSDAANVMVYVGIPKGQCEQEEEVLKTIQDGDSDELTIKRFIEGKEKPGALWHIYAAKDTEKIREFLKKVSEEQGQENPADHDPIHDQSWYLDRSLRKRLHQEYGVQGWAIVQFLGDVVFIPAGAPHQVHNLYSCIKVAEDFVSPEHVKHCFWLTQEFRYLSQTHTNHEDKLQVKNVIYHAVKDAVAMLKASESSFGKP
Outline: as §1

Row | Structure (SMILES) | inhibition [%]
11 | CCCCCCN(C)Cc1ccc(-c2[nH]c3c(C#N)cnn3c(=O)c2C(C)C)cc1 | 61.5
12 | CC(C)c1c(-c2ccccc2)[nH]c2c(C#N)cnn2c1=O | 31.9
13 | CCCCCN(C)CCCCC(=O)N(O)CCC(=O)O | 30.1

These compounds were tested against Histone lysine demethylase PHF8 (Homo sapiens, UniProt Q9UPP1) (assay: Inhibition of human N-terminal FLAG-tagged KDM7B (2 to 525 residues) expressed in baculovirus infected Sf9 insect cells at 25 uM using H3(1-21)K9(Me2)-GGK(Biotin)/2-OG as substrate measured after 1 hr by Alphalisa assay relative to control).
Outline: as §1

Histone lysine demethylase PHF8, sequence (Q9UPP1 whole entry, the tested form may be a part): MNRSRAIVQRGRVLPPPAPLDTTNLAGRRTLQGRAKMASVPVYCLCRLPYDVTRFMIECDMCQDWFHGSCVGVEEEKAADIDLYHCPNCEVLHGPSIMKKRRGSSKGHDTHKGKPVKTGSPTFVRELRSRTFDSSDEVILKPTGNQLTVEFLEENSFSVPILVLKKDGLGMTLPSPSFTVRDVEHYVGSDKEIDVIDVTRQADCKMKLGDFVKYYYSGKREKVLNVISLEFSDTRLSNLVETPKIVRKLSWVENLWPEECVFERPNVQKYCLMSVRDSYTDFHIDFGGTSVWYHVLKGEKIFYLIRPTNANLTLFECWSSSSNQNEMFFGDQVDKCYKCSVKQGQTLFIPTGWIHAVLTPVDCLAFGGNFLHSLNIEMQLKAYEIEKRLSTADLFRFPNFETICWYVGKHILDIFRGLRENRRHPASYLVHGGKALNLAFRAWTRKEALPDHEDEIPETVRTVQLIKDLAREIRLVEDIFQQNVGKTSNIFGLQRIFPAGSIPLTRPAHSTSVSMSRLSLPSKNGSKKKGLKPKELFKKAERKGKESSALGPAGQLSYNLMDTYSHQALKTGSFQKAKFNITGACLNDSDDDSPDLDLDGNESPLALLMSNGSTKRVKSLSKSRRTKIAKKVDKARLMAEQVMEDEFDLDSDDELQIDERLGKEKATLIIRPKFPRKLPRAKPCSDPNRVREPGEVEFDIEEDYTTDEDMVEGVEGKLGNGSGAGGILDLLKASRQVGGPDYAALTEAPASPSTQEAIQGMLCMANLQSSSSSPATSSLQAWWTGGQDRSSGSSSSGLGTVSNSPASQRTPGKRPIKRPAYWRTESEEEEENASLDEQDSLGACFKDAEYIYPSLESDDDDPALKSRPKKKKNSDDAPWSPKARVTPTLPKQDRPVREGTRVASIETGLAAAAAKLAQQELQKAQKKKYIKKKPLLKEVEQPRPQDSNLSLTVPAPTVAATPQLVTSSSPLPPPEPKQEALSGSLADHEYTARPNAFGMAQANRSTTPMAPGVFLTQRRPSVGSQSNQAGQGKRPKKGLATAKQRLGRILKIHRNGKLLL

Row | Structure (SMILES) | inhibition [%]
14 | CCCCCCN(C)CCc1ccc(-c2[nH]c3c(C#N)cnn3c(=O)c2C(C)C)cc1 | 11.8
15 | CCCCCCN(C)Cc1ccc(-c2[nH]c3c(C#N)cnn3c(=O)c2C(C)C)cc1 | 12.1
